MEKK3 PB1 HTS: MEKK3-MEK5 PB1 interaction, increase or decrease. Q99759. bead-based flow cytometry, Alexa488-MEK5 binding to MEKK3; actives lie on both sides; 0 = blocked by unlabeled MEK5, 100 = vehicle. binding response (% of control), % at 10 µM. actives 1.4% (n = 290,000). AID 1529;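 active = binding response more than 3 SD above or below the average of its plate-row segment, actives on both sides; inconclusive = wells at one plate position flagged as instrument error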;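 also: Alexa488 bead fluorescence after subtracting the streptavidin-only scavenger bead signal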
Target sequence (Q99759 whole entry, looked up): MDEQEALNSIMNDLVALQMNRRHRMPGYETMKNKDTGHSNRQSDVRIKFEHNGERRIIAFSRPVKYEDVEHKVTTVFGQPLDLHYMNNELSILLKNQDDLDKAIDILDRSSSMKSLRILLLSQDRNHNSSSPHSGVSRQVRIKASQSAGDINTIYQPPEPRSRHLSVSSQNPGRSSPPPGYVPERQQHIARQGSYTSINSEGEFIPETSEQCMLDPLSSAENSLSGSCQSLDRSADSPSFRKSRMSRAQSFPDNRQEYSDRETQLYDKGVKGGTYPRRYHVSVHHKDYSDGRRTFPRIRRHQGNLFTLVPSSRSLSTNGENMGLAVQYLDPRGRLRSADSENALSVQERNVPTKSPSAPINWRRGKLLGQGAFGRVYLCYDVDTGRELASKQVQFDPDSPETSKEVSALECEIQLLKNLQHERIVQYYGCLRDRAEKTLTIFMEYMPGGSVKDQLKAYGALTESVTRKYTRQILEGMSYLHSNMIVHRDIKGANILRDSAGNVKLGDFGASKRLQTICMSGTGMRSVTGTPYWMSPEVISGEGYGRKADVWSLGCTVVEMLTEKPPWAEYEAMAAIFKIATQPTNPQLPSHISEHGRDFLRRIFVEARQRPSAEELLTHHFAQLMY
MEKK2 mut-MEK5: signal of MEK5 binding to mutant human MEKK2 PB1 domain; bead flow cytometry, Alexa488-MEK5 binding to MEKK2 mutant; percent response, % at 10 µM; actives 0.35% (n = 290,000); in the data active = percent response above about 24%, passing the limit was not always enough
UBC13 polyUb: human UBC13 polyubiquitination inhibition | UBC13 polyubiquitin chain formation, TR-FRET | inhibition, % at 20 µM | AID 485273 | actives 0.47% (n = 330,000); in the data active = inhibition above about 45%, passing the limit was not always enough; inconclusive = no clear call, values can overlap the other calls
Apaf-1 inh: inhibitors of human Apaf-1 apoptosome; O14727; inhibition, % at 20 µM; AID 489030; reconstituted apoptosome caspase-3 activity, DEVD-Rh110 fluorescence; actives 0.71% (n = 330,000); active = inhibition of at least 40% at 20 µM;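 also: plate controls were DMSO wells for no effect and DEVD-CHO caspase inhibitor wells for full effect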
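System: Apoptosome proteins | Medium: Hepes pH 7.5 with detergent and BSA | Also added: Cytochrome c trigger plus (Z-DEVD)2-Rh110 caspase-3 substrate | Incubation: 30 min compound preincubation, 50 min activation, room temperature | Detection: Rhodamine 110 fluorescence at Ex 480/Em 540 nm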
Pemphigus Ab inh: blocks pemphigus antibody binding to human desmoglein-3; AID 588358; P32926; DSG3-coupled beads, scFv-anti-DSG3-GFP binding, flow cytometry; active compounds read low; actives 0.48% (n = 310,000); binding (percent of control), % at 10 µM;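 active = binding more than 3 SD below its plate's average and above zero; inconclusive = below that plate limit but binding exactly zero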;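 also: hits lower antibody fragment binding to DSG3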
MEKK2 WT-MEK5: raises or lowers MEK5 binding to wildtype human MEKK2 PB1 domain. actives 1.1% (n = 290,000). bead flow cytometry, Alexa488-MEK5 binding to MEKK2 WT; actives lie on both sides. Q9Y2U5. binding response (% of control), % at 10 µM; in the data active = binding response below about 67% or above about 130%; inconclusive = no clear call, values can overlap the other calls; inactive = in between
Apaf-1 inh conf: confirmation of Apaf-1 inhibitors | shares compounds with Apaf-1 inh | reconstituted apoptosome, caspase-3 DEVD-Rh110 fluorescence | inhibition, % at 20 µM | actives 25% (n = 1,800);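 active = mean inhibition of at least 40% at 20 µM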;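 also: plate controls were DMSO wells for no effect and DEVD-CHO caspase inhibitor control wells for full effect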
Rh110 interf inh: Rh110 signal interference in Apaf-1 inhibitor counter-screen; shares compounds with Apaf-1 inh; Rh110 fluorescence interference, quenched caspase reaction; activation (fluorescence interference), % at 20 µM; 1,800 tested, under 10 active;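 active = signal rise of 40% or more at 20 µM, treated as a fluorescence artifact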
Apaf1 inh interf: counter-screen for Apaf-1 inhibitors: fluorescence interference, dose response; fluorescence interference counterscreen, Apaf-1 assay format; 460 tested, under 10 active; IC50, µM; AID 588538; shares compounds with Apaf-1 inh; call rule not given here
Active calls of the source: *; u = inconclusive; x = not tested or not shown. A selection: hits, their analogues and other compounds. The true share with any hit is near 3.2%.

SMILES	MEKK3 PB1 HTS	MEKK2 mut-MEK5	UBC13 polyUb	Apaf-1 inh	Pemphigus Ab inh	MEKK2 WT-MEK5	Apaf-1 inh conf	Rh110 interf inh	others
Cc1ccc(/C=N/n2c(C3CCCCC3)n[nH]c2=S)cc1	98	5	-3	35	104	97	x	x
CC1(c2ccc([N+](=O)[O-])cc2)NC(=O)N(CC(=O)Nc2ccc(N3CCCCC3)cc2)C1=O (stereo unspecified)	x	x	9	33	86	x	x	x
O=C1C2=C(c3ccccc31)[N+](=O)[C@@H]1CCCC[C@@H]1N2[O-]	101	1	-27	75*	109	102	66*	-7	Apaf1 inh interf=>100
O=C(Nc1ccc(N2CCCC2)cc1)C(Cl)c1ccccc1 (stereo unspecified)	99	-1	-8	65*	98	94	26	3
O=[N+]([O-])c1cccc(C=Nc2cccc3ccccc23)c1O	104	0	-95	93*	99	99	44*	8	Apaf1 inh interf=>100
Cc1cc(=O)[nH]c2nc3ccccc3n12	x	x	x	x	100	x	x	x
O=C(COC(=O)c1ccccc1SCC(=O)N1CCCC1)NC1CCS(=O)(=O)C1 (stereo unspecified)	x	x	-5	3	95	x	x	x
O=C(c1ccco1)N1CCN(C(=O)c2cn(-c3ccccc3)nc2-c2ccc(F)cc2)CC1	x	x	1	72*	98	x	15	6
O=C(O)CSc1nnc(-c2ccccc2Br)n1-c1cccc(C(F)(F)F)c1	101	3	-14	6	98	99	x	x
CNC(=O)COC(=O)/C=C/c1cn(-c2ccccc2)nc1-c1ccc2c(c1)OCCO2	107	-3	4	1	114	105	x	x
O=C(N/N=C\C=C\c1ccc([N+](=O)[O-])o1)c1cccs1	96	2	-25	49*	95	93	8	6
Cc1ccc2nc3c(c(N)c2c1)CCN3C	106	11	0	12	99	113	x	x
CCCN(CC1CC1)c1nc(N)c2c(N)nc(OC)cc2c1C#N	99	-2	-3	93*	99	98	6	1
Cc1ccc2c(c1)c1ccc3c(c1n2C)C(=O)C=CC3=O	89	-18	-25	57*	85	95	40*	2	Apaf1 inh interf=>100
O=C(CCc1nc2ccccc2c(=O)[nH]1)NNC(=O)c1ccc(F)cc1	x	x	6	-11	105	x	x	x
Cc1ccc(S(=O)(=O)Cc2cc(F)c([N+](=O)[O-])cc2[N+](=O)[O-])cc1	105	-1	-6	8	96	111	x	x
Oc1c(Cl)cc(Cl)c2c1NCCC2	x	x	-15	47*	101	x	27	-2
COc1ccc(OCC(=O)N/N=C2\CCCCc3ccccc32)cc1	92	-7	-4	10	98	85	x	x
Cc1ccc(S(=O)(=O)CCC(=O)N(CCN2CCOCC2)c2nc3ccccc3s2)cc1	x	x	-1	11	99	x	x	x
CCC(CO)Oc1cc(NCc2cccc(C)c2)c2ncn(C(C)C)c2c1 (stereo unspecified)	x	x	-6	54*	110	x	28	6
Cc1ccccc1Cc1c(C)nc2nc(SCC(=O)NCc3ccco3)nn2c1C	116	4	5	-3	105	118	x	x
CCCc1c(C(=O)N/N=C/c2cccc3ccccc23)nnn1-c1nonc1N	103	2	-6	-2	x	102	x	x
O=C(COc1ccc(S(=O)(=O)N2CCOCC2)cc1Cl)NCc1ccc2c(c1)OCO2	x	x	x	x	97	x	x	x
CC1=CC(=C(C#N)c2nc3ccccc3s2)C=C(C)N1c1ccc(F)cc1	103	6	-21	45*	94	96	24	0
Cc1ccn2cc(-c3ccc(Br)cc3)nc2c1	95	-4	-3	-11	92	97	x	x
SMILES	MEKK3 PB1 HTS	MEKK2 mut-MEK5	UBC13 polyUb	Apaf-1 inh	Pemphigus Ab inh	MEKK2 WT-MEK5	Apaf-1 inh conf	Rh110 interf inh	others
Cc1ccc(NC2=C/C(=N/S(=O)(=O)c3cccs3)c3ccccc3C2=O)cc1C	102	2	x	x	92	96	x	x
CCC(=O)N(C)CCc1cc2c(c(OC)c1/C=N/NC(=O)c1ccccc1O)OCO2	119	1	-2	-4	94	108	x	x
C=CCSc1nc(-c2ccccc2)c(C#N)c(=O)[nH]1	103	5	38	-16	104	105	x	x
C=CCN1C=C2C(=O)C(C)(OC(=O)CCC(=O)OC)C(=O)C(Br)=C2C=C1c1ccc(OC)cc1 (stereo unspecified)	80	-1	-96	67*	96	-3.0*	61*	9	Apaf1 inh interf=>100
O=[N+]([O-])c1cc(CN2CCN(c3cccc(C(F)(F)F)c3)CC2)c2cccnc2c1O	98	-2	-42	42*	95	88	24	5
CCN(C(=S)NC(=O)c1ccco1)c1cccc2ccccc12	x	x	-21	82*	x	x	17	8
COc1ccc(-n2nc3ccc(NS(C)(=O)=O)cc3n2)cc1Cl	98	8	5	8	99	99	x	x
Cc1cccc(CN2C(=O)/C(=C\c3ccc(C(=O)NCCN4CCOCC4)cc3)Sc3ccccc32)c1	107	9	27	16	u	130	x	x
COC(=O)c1ccccc1-c1ccc(/C=C2\C(=O)N(c3ccccc3)N=C2c2ccccc2)o1	87	-9	-41	62*	104	84	13	9
Cc1cc2cc(CNC(=O)NC3CCCCC3)ccc2n1C	109	7	7	51*	91	115	16	11
O=C(COc1ccc(C(=O)NCCc2ccccc2)cc1)Nc1ccccc1	97	-3	4	-5	x	96	x	x
O=C(O)CC1S/C(=N/N=C/c2ccc(-c3ccc(Cl)cc3[N+](=O)[O-])o2)NC1=O (stereo unspecified)	101	-4	-48	52*	98	94	29	5
Cc1ccc2nc(N(CCCN(C)C)C(=O)c3ccc(S(=O)(=O)N4CCOCC4)cc3)sc2c1	100	10	15	4	120	116	x	x
O=C1Cc2cc([N+](=O)[O-])ccc2N1c1c(Cl)cccc1Cl	104	1	-22	43*	88	102	11	2
COc1ccc(N2C(=O)[C@@H]3[C@H](C2=O)[C@H]2c4ccccc4C=CN2[C@@H]3C(C)=O)cc1	92	-1	x	x	99	96	x	x

Assay outcomes deposited in PubChem BioAssay by several laboratories.
